Test results reported in ChEMBL document CHEMBL1131385, “Does the anti-hepatitis B virus activity of (+)-5'-noraristeromycin exist in its 4'-epimer and 4'-deoxygenated derivatives?” (J Med Chem, 1998).

Columns and labels:
[1] = system: Hepatoblastoma cell line; experiment: (§1) Effective concentration against Hepatitis B virus in human hepatoblastoma cell line; type: functional, cell-based
Procedure, shortened: (§2)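 Confluent cultures of the human hepatoblastoma line 2.2.15, which chronically produces HBV, were used to measure inhibition of HBV replication. Cells got nine consecutive daily doses of agent, with the medium removed each day.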

[2] = system: Hepatoblastoma cell line; experiment: as §1; type: functional; procedure, shortened: as §2
[3] = system: Hepatoblastoma cell line; experiment: Cytotoxic concentration against Hepatitis B virus in human hepatoblastoma cell line; type: functional
[4] = Selectivity index was evaluated [Selectivity = (CC50 / EC50) against Hepatitis B virus in human hepatoblastoma cell line]; type: functional

SMILES	EC50 [1] [µM]	EC90 [2] [µM]	CC50 [3] [µM]	SI [4]
Nc1ncnc2c1ncn2[C@H]1C[C@@H](O)[C@H](O)[C@@H]1O	> 10	> 10	1880	
COC1CC(n2cnc3c(N)ncnc32)C(O)C1O (configuration not stated)	> 10	> 10	> 1000	

The next compounds have a lower EC50 [1] than those just listed; values first:

EC50 [1] [µM]	EC90 [2] [µM]	SMILES	CC50 [3] [µM]	SI [4]
0.145	1.4	Nc1ncnc2c1ncn2[C@H]1C=C[C@H](O)[C@@H]1O	325	232
0.12	0.978	Nc1ncnc2c1ncn2[C@@H]1CC[C@@H](O)[C@H]1O	93	95
0.07	0.209	Nc1ccn([C@@H]2CS[C@H](CO)O2)c(=O)n1 [LAMIVUDINE]	1880	9014
1.4	9.6	Nc1ncnc2c1ncn2[C@@H]1C[C@H](O)[C@@H](O)[C@H]1O [NORARISTEROMYCIN]	446	46
